Reference: ChEMBL document CHEMBL3865803, “Bicyclic octahydrocyclohepta[b]pyrrol-4(1H)one derivatives as novel selective anti-hepatitis C virus agents” (Eur J Med Chem, 2016)

How the values were obtained:
[1] = Cytotoxicity against human Huh7.5 cells measured after 48 hrs by MTS assay; assay type: toxicity, cell-based, Huh-7; conditions: for CC50 at 48 h: Huh7.5 cells; for Activity: huh-7, 48 h
Outline: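 Parental Huh7.5 cells were treated 12 h after seeding with 8-10 dilutions of compound or DMSO (1% final) for 48 h at 37 °C. Viability was read by MTS bioreduction to formazan. CC50 is the concentration halving the MTS signal, mean ± SD of three independent experiments.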

[2] = test system: Hepatitis C virus; assay: Antiviral activity against HCV genotype 1b infected in human Huh7/Rep-Feo1b replicon cells assessed as inhibition of viral RNA replication at 50 uM measured after 48 hrs by luciferase reporter gene assay relative to control; assay type: functional, Hepacivirus hominis; conditions: Huh-7, 48 h
Outline: (§1)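 Replicon cells (gt1b firefly luciferase; gt2a Renilla luciferase) in DMEM/10% FBS with G418, ~1 × 10^4 cells/well, dosed 12 h after seeding with 50 µM compound or DMSO (1% final) for 48 h at 37 °C. Cells were PBS-washed and luciferase read; % inhibition was taken versus DMSO-treated cells, mean±SD, n=3.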

[3] = test system: Hepatitis C virus; assay: Antiviral activity against HCV genotype 1b infected in human Huh7/Rep-Feo1b replicon cells assessed as inhibition of viral RNA replication measured after 48 hrs by luciferase reporter gene assay; assay type: functional, cell-based, Hepacivirus hominis; conditions: Huh-7, 48 h
Outline: (§2)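 EC50 from concentration-response in replicon cells (gt1b firefly, gt2a Renilla luciferase reporter) maintained with G418. Compound added 12 h post-seeding (~1 × 10^4 cells/well), 48 h exposure, DMSO 1% final. Luciferase was compared with DMSO controls; the value is the mean ± SD of three independent 8-12 point quarter-log dilution series, calculated with CalcuSyn.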

[4] = Selectivity index, ratio of CC50 for human Huh7.5 cells to EC50 for HCV genotype 1b infected in human Huh7/Rep-Feo1b replicon cells; design: species or system Huh-7
[5] = test system: Hepatitis C virus; assay: Antiviral activity against HCV genotype 2a infected in human Huh7.5-FGR-JC1-Rluc2A replicon cells assessed as inhibition of viral RNA replication at 50 uM measured after 48 hrs by luciferase reporter gene assay relative to control; assay type: functional, Hepacivirus hominis; conditions: Huh-7, 48 h; outline: as §1
[6] = test system: Hepatitis C virus; assay: Antiviral activity against HCV genotype 2a infected in human Huh7.5-FGR-JC1-Rluc2A replicon cells assessed as inhibition of viral RNA replication incubated for 48 hrs by luciferase reporter gene assay; assay type: functional, cell-based, Hepacivirus hominis; conditions: Huh-7, 48 h; outline: as §2
[7] = Selectivity index, ratio of CC50 for human Huh7.5 cells to EC50 for HCV genotype 2a infected in human Huh7.5-FGR-JC1-Rluc2A replicon cells; design: species or system Huh-7

Compound	CC50 at 48 h [1] [µM]	inhibition at 50 µM [2] [%]	EC50 [3] [µM]	Ratio CC50/EC50 [4]	inhibition at 50 µM [5] [%]	Activity [1] [%]	EC50 [6] [µM]	Ratio CC50/EC50 [7]
Cc1ccc(S(=O)(=O)N2[C@H](C(=O)NCCc3ccccc3)C[C@@H]3C(=O)CCCC[C@@H]32)cc1 (racemic)	153	66	28.1	5.4	48	–	–	–
Cc1ccc(S(=O)(=O)N2[C@H](C(=O)N3CCOCC3)C[C@@H]3C(=O)CCCC[C@@H]32)cc1 (racemic)	> 200	19	–	–	12	–	–	–
O=C1CCCC[C@@H]2[C@H](C[C@H](Cc3ccccc3)N2Cc2ccccc2)N1 (racemic)	> 50	82	7.5	>6.6	99	61	5.6	>8.8
O=C1CCCC[C@@H]2[C@@H](N1)[C@H](c1cccc(F)c1)CN2Cc1ccccc1 (racemic)	–	49	–	–	80	–	–	–
O=C1CCCC[C@@H]2[C@H]1[C@@H](c1ccccc1)CN2Cc1ccccc1 (racemic)	–	38	–	–	4	–	–	–
CCOC(=O)[C@@H]1C[C@@H]2C(=O)CCCC[C@@H]2N1S(=O)(=O)c1ccc(C(C)(C)C)cc1 (racemic)	> 200	49	34.4	>5.8	94	–	13	>15.4
CCOC(=O)[C@@H]1C[C@@H]2C(=O)CCCC[C@@H]2N1C(=O)c1ccccc1 (racemic)	> 200	59	14.9	>13.4	95	–	14.3	>13.9
CCOC(=O)[C@@H]1C[C@@H]2C(=O)CCCC[C@@H]2N1S(=O)(=O)c1ccnn1C (racemic)	> 200	–	–	–	17	–	–	–
OC1CCCC[C@H]2[C@H]1[C@@H](c1cccc(F)c1)CN2Cc1ccccc1 (mixture of isomers)	36.9	99	2	18.4	99	28	1.2	30.8
CCOC(=O)[C@@H]1C[C@@H]2[C@@H](CCC[C@@H]2O)N1S(=O)(=O)c1ccc(C)cc1 (racemic)	> 150	38	–	–	45	93	–	–
CCOC(=O)[C@@H]1C[C@@H]2/C(=N/OCc3ccccc3)CCCC[C@@H]2N1S(=O)(=O)c1ccc(C)cc1 (racemic)	> 200	–	–	–	30	–	–	–
CC(C)(C)OC(=O)N1CC[C@H]2[C@H](C(=O)C1)[C@@H](c1ccccc1)CN2Cc1ccccc1 (racemic)	> 50	94	9	>5.5	99	61	4.47	>11.2
CCOC(=O)[C@H](C)N1CC[C@H]2C(=O)CCCC[C@@H]21	–	–	–	–	83	–	–	–
CCOC(=O)[C@@H]1C[C@@H]2C(=O)CCCC[C@@H]2N1S(=O)(=O)c1ccc(Cl)cc1 (racemic)	> 200	32	–	–	60	–	23.8	8.4
Cc1ccc(S(=O)(=O)N2[C@H](C(=O)O)C[C@@H]3/C(=N/Nc4ccccc4)CCCC[C@@H]32)cc1 (racemic)	> 200	25	–	–	81	–	26.3	>7.6
CCOC(=O)[C@@H]1C[C@@H]2NC(=O)CCCC[C@@H]2N1S(=O)(=O)c1ccc(C)cc1 (racemic)	143	66	11.6	12.4	71	92	8.2	17.4
COc1cccc([C@@H]2CN(Cc3ccccc3)[C@@H]3CCCCC(=O)N[C@H]32)c1 (racemic)	–	59	–	–	54	–	–	–

Compound	CC50 at 48 h [1] [µM]	inhibition at 50 µM [2] [%]	EC50 [3] [µM]	Ratio CC50/EC50 [4]	inhibition at 50 µM [5] [%]	Activity [1] [%]	EC50 [6] [µM]	Ratio CC50/EC50 [7]
CCOC(=O)[C@@H]1C[C@@H]2[C@@H](OC(C)=O)CCCC[C@@H]2N1S(=O)(=O)c1ccc(C)cc1 (racemic)	> 200	60	27.2	7.3	73	–	25.8	7.7
CC(C)(C)OC(=O)N1CC[C@@H]2NC[C@H](c3ccccc3)[C@H]2C(=O)C1.Cl (racemic)	> 150	48	–	–	47	97	–	–
CCOC(=O)[C@@H]1C[C@]2(C)C(=O)CCCC[C@@H]2N1S(=O)(=O)c1ccc(C)cc1 (racemic)	> 200	50	49.1	4.1	76	–	14.2	14.1
Cl.Cl.Fc1cccc([C@@H]2CN(Cc3ccccc3)[C@@H]3CCCCCN[C@H]32)c1 (racemic)	< 50	98	–	–	61	11	–	–
O=C(O)[C@@H]1C[C@H]2[C@@H](O)CCC[C@H]2N1 (racemic)	–	–	–	–	12	–	–	–
CCOC(=O)[C@@H]1C[C@@H]2C(=O)CCCC[C@H]2N1S(=O)(=O)c1ccc(C)cc1 (racemic)	> 200	51	59.4	3.4	91	–	8.7	22.9
O=C1CCCC[C@H]2[C@H]1[C@@H](c1ccccc1)CN2Cc1ccccc1 (racemic)	134	71	7.7	17.3	96	85	4.6	29.2
CCOC(=O)[C@@H]1C[C@@H]2/C(=N/O)CCCC[C@@H]2N1S(=O)(=O)c1ccc(C)cc1 (racemic)	> 200	63	25.3	7.9	66	–	15.3	13.1
CCOC(=O)[C@@H]1C[C@@H]2[C@@H](O)CCCC[C@@H]2N1S(=O)(=O)c1ccc(C)cc1 (racemic)	> 200	22	–	–	77	–	27.6	7.3
CCNC(=O)[C@@H]1C[C@@H]2C(=O)CCCC[C@@H]2N1S(=O)(=O)c1ccc(C)cc1 (racemic)	> 200	15	–	–	39	–	–	–
CCOC(=O)[C@H]1C[C@H]2C(=O)CCCC[C@H]2N1S(=O)(=O)c1ccc(C)cc1 (racemic)	> 200	89	7.1	>28.2	84	77	6.1	>32.8
Cc1ccc(S(=O)(=O)N2[C@H](C(N)=O)C[C@@H]3C(=O)CCCC[C@@H]32)cc1 (racemic)	> 200	–	–	–	38	–	–	–
O=C1CCCC[C@@H]2[C@H]1[C@@H](c1ccccc1)CN2S(=O)(=O)c1ccccc1 (racemic)	> 200	78	16.5	12.1	88	84	11.4	17.6
CCOC(=O)[C@@H](C)N1CC[C@H]2C(=O)CCCC[C@@H]21	> 100	24	–	–	38	88	–	–
Cc1ccc(S(=O)(=O)N2[C@H](C(=O)O)C[C@@H]3C(=O)CCCC[C@@H]32)cc1 (racemic)	> 200	14	–	–	42	–	–	–
Cc1ccc(S(=O)(=O)N2[C@H]3CCCCC(=O)[C@@]3(C)C[C@H]2C(=O)O)cc1 (racemic)	> 200	41	–	–	33	–	–	–
C[C@]12C[C@@H](Cc3ccccc3)N(Cc3ccccc3)[C@H]1CCCC(=O)N2 (racemic)	> 50	87	18.2	>2.7	95	60	11.5	>4.3
